Assays:
[1] = Protein binding in cynomolgus monkey plasma at 1 mg/kg administered as iv infusion for 30 mins and measured after 24 hrs by ESI-LC/MS/MS analysis; assay type: ADME, organism-based, Macaca fascicularis; settings: read-out: PPB (converted)
[2] = Clearance in cynomolgus monkey at 1 mg/kg administered as iv infusion for 30 mins and measured after 24 hrs by ESI-LC/MS/MS analysis; assay type: ADME, organism-based, Macaca fascicularis; settings: in vivo
[3] = Ocular toxicity in Beagle dog assessed as irreversible damage by measuring choroidal inflammation at 10 to 100 mg/kg/day administered for 7 days measured on day 6 by ERG and OCT analysis; assay type: organism-based, Canis lupus familiaris; settings: in vivo, 168 h
[4] = Genotoxicity in Salmonella typhimurium by Ames test; assay type: toxicity; settings: salmonella enterica subsp. enterica serovar typhimurium
[5] = target: T1, Phosphatidylinositol 4,5-bisphosphate 3-kinase catalytic subunit beta isoform (Homo sapiens, UniProt P42338); assay: Inhibition of PI3Kbeta in PTEN-deficient human LNCAP cells assessed as reduction in AKT phosphorylation at Ser473 residue after 2 hrs by mesoscale assay; assay type: cell-based
Outline: (§1)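 Cellular readout: pAKT1 Ser473 normalized to total AKT1, expressed as units pAKT1 Ser473 per nanogram total AKT1; cells treated under serum-free conditions.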

[6] = Ocular toxicity in Beagle dog assessed as irreversible damage by measuring dilated pupils at 10 to 40 mg/kg/day administered for 7 days and measured from day 4 to day 7; assay type: organism-based, Canis lupus familiaris; settings: in vivo, 168 h
[7] = Terminal half life in cynomolgus monkey at 1 mg/kg administered as iv infusion for 30 mins and measured after 24 hrs by ESI-LC/MS/MS analysis; assay type: ADME, organism-based, Macaca fascicularis; settings: in vivo, read-out: beta t1/2 (converted)
[8] = target: T1, Phosphatidylinositol 4,5-bisphosphate 3-kinase catalytic subunit beta isoform; assay: Inhibition of PI3Kbeta in PTEN-deficient human ZR-75-1 cells assessed as reduction in AKT phosphorylation at Ser473 residue after 2 hrs by mesoscale assay; assay type: cell-based; outline: as §1
[9] = target: Phosphatidylinositol 4,5-bisphosphate 3-kinase catalytic subunit gamma isoform (Homo sapiens, UniProt P48736); assay: Inhibition of human full length p110gamma using PIP2 as substrate after 30 mins in presence of ATP at 2xKm concentration by TR-FRET assay
[10] = Clearance in rhesus monkey at 1 mg/kg administered as iv infusion for 30 mins and measured after 24 hrs by ESI-LC/MS/MS analysis; assay type: ADME, organism-based, Macaca mulatta; settings: in vivo
[11] = Volume of distribution at steady state in cynomolgus monkey at 1 mg/kg administered as iv infusion for 30 mins and measured after 24 hrs by ESI-LC/MS/MS analysis; assay type: ADME, organism-based, Macaca fascicularis; settings: in vivo, read-out: Vdss
[12] = Oral bioavailability in Sprague-Dawley rat at 5 mg/kg dosed via gavage after 24 hrs by ESI-LC/MS/MS analysis; assay type: ADME, organism-based; settings: in vivo
[13] = Terminal half life in rhesus monkey at 1 mg/kg administered as iv infusion for 30 mins and measured after 24 hrs by ESI-LC/MS/MS analysis; assay type: ADME, organism-based, Macaca mulatta; settings: in vivo, read-out: beta t1/2 (converted)
[14] = Terminal half life in Beagle dog at 1 mg/kg administered as iv infusion for 30 mins and measured after 24 hrs by ESI-LC/MS/MS analysis; assay type: ADME, organism-based, Canis lupus familiaris; settings: in vivo, read-out: beta t1/2 (converted)
[15] = target: T1, Phosphatidylinositol 4,5-bisphosphate 3-kinase catalytic subunit beta isoform; assay: Inhibition of PI3Kbeta in PTEN-deficient human PC3 cells assessed as reduction in AKT phosphorylation at Ser473 residue after 2 hrs by mesoscale assay; assay type: cell-based, PC-3; outline: as §1
Cytochrome P450 3A4 = Cytochrome P450 3A4 (Homo sapiens, UniProt P08684); assay: Inhibition of human CYP3A4; assay type: ADME
[16] = Dissociation constant, acidic pKa of compound; assay type: physicochemical
[17] = Ocular toxicity in Beagle dog assessed as irreversible damage by measuring retinal degeneration at 10 to 100 mg/kg/day administered for 7 days by microscopic analysis; assay type: organism-based, Canis lupus familiaris; settings: in vivo, 168 h
[18] = MRT in Sprague-Dawley rat at 1 mg/kg administered as iv infusion for 30 mins and measured after 24 hrs by ESI-LC/MS/MS analysis; assay type: ADME, organism-based; settings: in vivo
[19] = Ocular toxicity in Beagle dog assessed as irreversible damage by measuring decrease response in visual stimuli at 10 to 40 mg/kg/day administered for 7 days and measured from day 4 to day 7; assay type: organism-based, Canis lupus familiaris; settings: in vivo, 168 h
[20] = Ocular toxicity in Beagle dog assessed as irreversible damage by measuring ocular discharge at 10 to 40 mg/kg/day administered for 7 days and measured from day 4 to day 7; assay type: organism-based, Canis lupus familiaris; settings: in vivo, 168 h
[21] = Volume of distribution at steady state in Sprague-Dawley rat at 1 mg/kg administered as iv infusion for 30 mins and measured after 24 hrs by ESI-LC/MS/MS analysis; assay type: ADME, organism-based; settings: in vivo, read-out: Vdss
[22] = Apparent permeability across apical to basolateral side in human Caco2 cells at 10 uM after 1 to 2 hrs by LC/MS/MS analysis; assay type: ADME, cell-based; settings: Caco-2
[23] = target: T1, Phosphatidylinositol 4,5-bisphosphate 3-kinase catalytic subunit beta isoform; assay: Inhibition of PI3Kbeta in PTEN-deficient human MDA-MB-415 cells assessed as reduction in AKT phosphorylation at Ser473 residue after 2 hrs by mesoscale assay; assay type: cell-based; outline: as §1
[24] = MRT in cynomolgus monkey at 1 mg/kg administered as iv infusion for 30 mins and measured after 24 hrs by ESI-LC/MS/MS analysis; assay type: ADME, organism-based, Macaca fascicularis; settings: in vivo
CYP450 = CYP450 (Homo sapiens, UniProt P04798+P05177+P05181+P08684+P10632+P10635+P11509+P11712+P13584+P20813+P20815+P20853+P24462+P24903+P33260+P33261+P51589+P78329+P98187+Q02928+Q08477+Q16678+Q16696+Q5TCH4+Q6VVX0+Q7Z449+Q8TAV3+Q96SQ9+Q9HB55); assay: Inhibition of human CYP450; assay type: ADME, protein assay
Outline: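 Binding-assay format used to measure inhibition of major human CYP450 enzymes and hERG.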

[25] = Clearance in Beagle dog at 1 mg/kg administered as iv infusion for 30 mins and measured after 24 hrs by ESI-LC/MS/MS analysis; assay type: ADME, organism-based, Canis lupus familiaris; settings: in vivo
[26] = Volume of distribution at steady state in rhesus monkey at 1 mg/kg administered as iv infusion for 30 mins and measured after 24 hrs by ESI-LC/MS/MS analysis; assay type: ADME, organism-based, Macaca mulatta; settings: in vivo, read-out: Vdss
[27] = Oral bioavailability in cynomolgus monkey at 5 mg/kg dosed via gavage after 24 hrs by ESI-LC/MS/MS analysis; assay type: ADME, organism-based, Macaca fascicularis; settings: in vivo
[28] = Ocular toxicity in Beagle dog assessed as irreversible damage by measuring decrease in electroretinography response at 10 to 100 mg/kg/day administered for 7 days measured on day 6 by ERG and OCT analysis; assay type: organism-based, Canis lupus familiaris; settings: in vivo, 168 h
[29] = Clearance in Sprague-Dawley rat at 1 mg/kg administered as iv infusion for 30 mins and measured after 24 hrs by ESI-LC/MS/MS analysis; assay type: ADME, organism-based; settings: in vivo
[30] = Terminal half life in Sprague-Dawley rat at 1 mg/kg administered as iv infusion for 30 mins and measured after 24 hrs by ESI-LC/MS/MS analysis; assay type: ADME, organism-based; settings: in vivo, read-out: beta t1/2 (converted)
[31] = Ocular toxicity in Beagle dog assessed as irreversible damage by measuring red conjuctiva at 10 to 40 mg/kg/day administered for 7 days and measured from day 4 to day 7; assay type: organism-based, Canis lupus familiaris; settings: in vivo, 168 h
[32] = Protein binding in rhesus monkey plasma at 1 mg/kg administered as iv infusion for 30 mins and measured after 24 hrs by ESI-LC/MS/MS analysis; assay type: ADME, organism-based, Macaca mulatta; settings: read-out: PPB (converted)
[33] = Ocular toxicity in Beagle dog assessed as irreversible damage by measuring retinal necrosis at 10 to 100 mg/kg/day administered for 7 days by microscopic analysis; assay type: organism-based, Canis lupus familiaris; settings: in vivo, 168 h

T1 sequence (P42338 whole entry, canonical isoform): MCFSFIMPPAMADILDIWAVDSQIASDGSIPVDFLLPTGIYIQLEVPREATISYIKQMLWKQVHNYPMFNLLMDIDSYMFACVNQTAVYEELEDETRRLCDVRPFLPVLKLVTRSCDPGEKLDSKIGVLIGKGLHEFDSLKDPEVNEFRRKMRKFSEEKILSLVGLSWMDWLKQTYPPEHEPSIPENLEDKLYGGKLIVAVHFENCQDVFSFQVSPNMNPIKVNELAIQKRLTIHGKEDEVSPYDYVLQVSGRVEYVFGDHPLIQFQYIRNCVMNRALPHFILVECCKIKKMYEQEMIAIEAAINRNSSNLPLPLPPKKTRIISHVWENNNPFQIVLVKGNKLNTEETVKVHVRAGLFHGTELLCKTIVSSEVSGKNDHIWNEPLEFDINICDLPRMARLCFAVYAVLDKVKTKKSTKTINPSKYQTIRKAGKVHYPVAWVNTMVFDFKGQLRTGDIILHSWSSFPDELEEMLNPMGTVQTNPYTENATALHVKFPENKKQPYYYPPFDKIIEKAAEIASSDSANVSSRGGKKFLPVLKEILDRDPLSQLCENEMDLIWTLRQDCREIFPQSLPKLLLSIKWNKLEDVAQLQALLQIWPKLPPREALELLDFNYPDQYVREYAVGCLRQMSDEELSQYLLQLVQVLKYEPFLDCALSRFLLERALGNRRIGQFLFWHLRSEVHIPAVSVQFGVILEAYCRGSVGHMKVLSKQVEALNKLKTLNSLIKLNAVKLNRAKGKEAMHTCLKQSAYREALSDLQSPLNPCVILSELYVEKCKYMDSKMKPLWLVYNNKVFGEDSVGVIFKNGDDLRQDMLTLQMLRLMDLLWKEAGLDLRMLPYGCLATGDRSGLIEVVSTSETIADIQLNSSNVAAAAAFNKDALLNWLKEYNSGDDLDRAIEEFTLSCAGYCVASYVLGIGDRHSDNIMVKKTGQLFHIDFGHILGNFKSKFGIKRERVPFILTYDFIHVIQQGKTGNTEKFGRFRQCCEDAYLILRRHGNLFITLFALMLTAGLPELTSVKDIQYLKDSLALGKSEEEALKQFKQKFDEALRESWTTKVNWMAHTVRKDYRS
Cytochrome P450 3A4, sequence (P08684 whole entry): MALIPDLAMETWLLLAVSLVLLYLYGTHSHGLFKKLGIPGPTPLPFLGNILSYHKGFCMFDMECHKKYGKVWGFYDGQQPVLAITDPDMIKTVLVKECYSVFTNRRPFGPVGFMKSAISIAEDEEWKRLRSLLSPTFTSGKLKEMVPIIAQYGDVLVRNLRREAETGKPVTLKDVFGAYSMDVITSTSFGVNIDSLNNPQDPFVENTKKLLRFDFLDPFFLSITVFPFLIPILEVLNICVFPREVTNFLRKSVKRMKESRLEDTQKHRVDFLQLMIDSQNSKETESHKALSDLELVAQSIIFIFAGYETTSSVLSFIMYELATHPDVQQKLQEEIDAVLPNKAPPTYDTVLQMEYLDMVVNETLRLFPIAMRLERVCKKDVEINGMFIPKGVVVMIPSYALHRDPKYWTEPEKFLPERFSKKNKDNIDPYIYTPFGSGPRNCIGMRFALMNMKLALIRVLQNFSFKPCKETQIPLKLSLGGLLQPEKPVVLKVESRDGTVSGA
Phosphatidylinositol 4,5-bisphosphate 3-kinase catalytic subunit gamma isoform, sequence (P48736 whole entry, the tested form may be a part, canonical isoform): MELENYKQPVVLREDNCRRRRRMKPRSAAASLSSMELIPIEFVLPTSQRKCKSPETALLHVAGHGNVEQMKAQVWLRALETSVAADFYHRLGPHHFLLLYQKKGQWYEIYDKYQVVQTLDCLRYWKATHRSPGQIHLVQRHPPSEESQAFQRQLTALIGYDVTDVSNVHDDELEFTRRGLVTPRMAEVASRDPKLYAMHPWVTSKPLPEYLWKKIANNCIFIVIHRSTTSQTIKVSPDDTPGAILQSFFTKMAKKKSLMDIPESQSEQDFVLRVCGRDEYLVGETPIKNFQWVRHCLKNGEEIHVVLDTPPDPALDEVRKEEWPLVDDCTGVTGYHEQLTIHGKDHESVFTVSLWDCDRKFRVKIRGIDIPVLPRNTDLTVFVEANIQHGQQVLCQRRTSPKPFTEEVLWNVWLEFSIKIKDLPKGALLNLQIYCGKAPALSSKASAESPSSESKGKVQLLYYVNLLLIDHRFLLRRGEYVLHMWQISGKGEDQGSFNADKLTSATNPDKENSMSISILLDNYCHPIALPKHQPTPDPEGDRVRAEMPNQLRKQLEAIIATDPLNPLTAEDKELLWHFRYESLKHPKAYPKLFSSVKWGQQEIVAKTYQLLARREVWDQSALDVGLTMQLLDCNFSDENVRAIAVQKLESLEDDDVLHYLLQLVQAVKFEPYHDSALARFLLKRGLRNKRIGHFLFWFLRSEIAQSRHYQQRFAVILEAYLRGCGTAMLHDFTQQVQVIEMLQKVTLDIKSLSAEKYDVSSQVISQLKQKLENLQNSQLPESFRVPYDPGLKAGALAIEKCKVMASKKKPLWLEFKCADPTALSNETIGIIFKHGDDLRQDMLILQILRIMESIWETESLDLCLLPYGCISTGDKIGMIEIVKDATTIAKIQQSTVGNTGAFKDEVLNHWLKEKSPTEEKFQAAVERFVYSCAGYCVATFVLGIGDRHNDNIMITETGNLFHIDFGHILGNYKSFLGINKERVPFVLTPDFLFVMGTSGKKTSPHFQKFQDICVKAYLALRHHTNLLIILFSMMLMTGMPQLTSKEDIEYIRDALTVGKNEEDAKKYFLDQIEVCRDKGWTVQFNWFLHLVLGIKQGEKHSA

Cc1nc2c(-c3nnc[nH]3)cc(-c3ccnc(C#N)c3)cc2n1-c1ccnc2c(F)ccc(F)c12
fraction unbound at 24 h [1]: 0.16 | clearance [2]: 4.17 mL/min/kg | Activity [3]: Toxic | Activity [4]: Non-Toxic | EC50 [5]: 31 nM | Activity [6]: Toxic | half-life [7]: 4.1 h | EC50 [8]: 5 nM | IC50 [9]: 6610 nM | clearance [10]: 7.83 mL/min/kg | Vd [11]: 1.3 L/kg | bioavailability [12]: 53% | half-life [13]: 4.4 h | half-life [14]: 5.5 h | EC50 [15]: 12 nM | IC50 (Cytochrome P450 3A4): 24000 nM | pKa [16]: < 1 | Activity [17]: Toxic | MRT [18]: 1.3 h | Activity [19]: Toxic | Activity [20]: Toxic | Vd [21]: 2.5 L/kg | Papp A→B at 10 µM [22]: 22 ×10⁻⁶ cm/s | EC50 [23]: 15 nM | MRT [24]: 5.2 h | IC50 (CYP450): > 25000 nM | clearance [25]: 5.67 mL/min/kg | Vd [26]: 2.6 L/kg | bioavailability [27]: 35% | Activity [28]: Toxic | clearance [29]: 32.8 mL/min/kg | half-life [30]: 1.2 h | Activity [31]: Toxic | fraction unbound at 24 h [32]: 0.19 | Activity [33]: Toxic

Source: ChEMBL document CHEMBL4616704, “Discovery of an Atropisomeric PI3Kβ Selective Inhibitor through Optimization of the Hinge Binding Motif” (ACS Med Chem Lett, 2020)
